ASAP1 inh = inhibitors of human ASAP1 ArfGAP activity, primary screen, biochemical, fluorescence polarization; Arf-GAP with SH3 domain, ANK repeat and PH domain-containing protein 1 (Homo sapiens), …; 360,000 compounds, 0.19% hits; inhibition, % at 16.5 µM; ASAP1-stimulated ARF1 GTP hydrolysis, GDP FP detection; AID 624377, 2012; in the data active = inhibition above about 25%;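 note: 0% = vehicle with enzyme and substrate and 100% = no enzyme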
Target sequence (Q9ULH1 325-724 limits assumed): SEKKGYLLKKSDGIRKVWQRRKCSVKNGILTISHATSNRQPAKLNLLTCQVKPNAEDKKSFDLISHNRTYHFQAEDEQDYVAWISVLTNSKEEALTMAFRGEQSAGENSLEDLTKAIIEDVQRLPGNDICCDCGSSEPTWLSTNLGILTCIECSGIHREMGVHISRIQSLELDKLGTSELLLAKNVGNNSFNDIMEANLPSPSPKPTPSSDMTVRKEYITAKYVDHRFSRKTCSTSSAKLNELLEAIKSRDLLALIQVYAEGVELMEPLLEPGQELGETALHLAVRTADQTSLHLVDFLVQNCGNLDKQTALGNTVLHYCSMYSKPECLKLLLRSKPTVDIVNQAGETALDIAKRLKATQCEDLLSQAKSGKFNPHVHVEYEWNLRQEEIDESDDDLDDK
Fh CTSL1 inh = Fasciola hepatica cathepsin L1 inhibitors, primary screen, counter-screen for PFM18AAP inhibitor project, biochemical, QFRET, fluorogenic peptide substrate | recombinant F. hepatica cathepsin L1, Z-Leu-Arg-MCA fluorescence | 300,000 compounds, 0.49% hits | inhibition, % at 5.96 µM;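 active = inhibition above the mean of all tested compounds plus 3 SD, set per screening campaign, cut at about 17% in these data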;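 note: 0% = plate median of test compound wells and 100% = 1 µM Z-Phe-Ala-diazomethylketone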
GC-B act = human GC-B receptor activators, primary screen, HEK293 GC-B cells, cGMP TR-FRET, EC30 CNP; Atrial natriuretic peptide receptor 2 (Homo sapiens), P20594; 0% at EC30 CNP, 100% saturating CNP; activation, % at 10 µM; 370,000 compounds, 0.11% hits; AID 1920062, 2024;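 active = activation at 10 µM reaching about 35% in either raw or pattern-adjusted values, limit read from the data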
ARFGAP1 inhibitor = inhibitors of rat ARFGAP1 GAP activity, primary screen, biochemical, fluorescence polarization, GDP tracer; ADP-ribosylation factor GTPase-activating protein 1 (Rattus norvegicus), Q62848; Arfgap1-stimulated ARF1 GTP hydrolysis, GDP FP detection; inhibition, % at 16.5 µM; 360,000 compounds, 0.26% hits; AID 651572, 2012;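 active = inhibition above a per-plate limit, mean inhibition of low control wells plus 3 SD, cut at about 25% in these data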;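 note: 0% = DMSO wells with enzyme and 100% = wells lacking Arfgap1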
Target sequence (Q62848 1-136 limits assumed): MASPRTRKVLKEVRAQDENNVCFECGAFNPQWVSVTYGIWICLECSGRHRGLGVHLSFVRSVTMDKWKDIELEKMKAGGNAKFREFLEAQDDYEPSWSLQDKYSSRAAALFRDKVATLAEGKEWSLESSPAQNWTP
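Material – truncated rat Arfgap1 GAP domain · Buffer or medium – HEPES-based buffer, pH 7.5 · Reagent – human ARF1(Δ1-17)-GTP substrate · Dosing – 16.5 µM single point, 1.26% DMSO · Schedule – GTP hydrolysis reaction 2 h at 25 °C · Technique – GDP detection by fluorescence polarization · Benchmarks – No-Arfgap1 wells (100%) versus DMSO full-reaction wells (0%) · Repeats – single replicate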
NPR1 activator = GC-A stimulated cGMP production enhancers – HEK293 GC-A cells, cGMP TR-FRET, EC30 ANP, primary screen; Atrial natriuretic peptide receptor 1 (Homo sapiens), P16066; 370,000 compounds, 0.14% hits; 0% at EC30 ANP, 100% saturating ANP; AID 1671463, 2021; activation, % at 10 µM; in the data active = activation above about 40%
HCV core dimer = inhibitors of HCV core protein dimerization, primary screen, biochemical, TR-FRET, high-throughput; TR-FRET GST/Flag-core106 dimerization, 1536-well; inhibition, % at 5 µM; 300,000 compounds, 0.33% hits;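 active = inhibition above the mean of all tested compounds plus 3 SD, set per screening campaign, cut at about 45% in these data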
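test system = GST/Flag-tagged HCV core106 proteins | probe or stimulus = Eu donor and XL665 acceptor anti-tag antibodies | times = compound-protein-antibody incubation 4 h at 22.5 °C | signal = TR-FRET, excitation 340 nm, emission 617 and 671 nm | measure = percent inhibition of core106 dimerization signal | controls = wells lacking GST-core106 and wells with excess unlabelled core106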
* hit, by the source's call; . = no result given. An excerpt weighted towards active compounds, which were near 1.2% of everything screened.

SMILES | ASAP1 inh | Fh CTSL1 inh | GC-B act | ARFGAP1 inhibitor | NPR1 activator | HCV core dimer
Cc1c(NC(=O)NC(=O)c2ccc(F)cc2)c(=O)n(-c2ccccc2)n1C | -2 | -6 | -1 | -10 | -3 | 7
Cc1ccc(-n2ncc(C(=O)N3CCN(C(=O)c4ccco4)CC3)c2C2CCN(C(=O)OC(C)(C)C)CC2)cc1C | -11 | -1 | 0 | -5 | 0 | 8
Cc1cccc(Nc2nn3c(=O)c4ccccc4nc3s2)c1 | -3 | 0 | 22 | 7 | 18 | 69*
COc1ccc(C(=O)c2c(C(F)(F)F)oc3c2C(=O)c2ccccc2C3=O)cc1 | . | 28* | . | . | . | 34
NC(=O)c1ccc(NC(=O)COC(=O)c2cc3ccccc3cc2O)cc1 | 11 | . | -5 | 13 | -3 | .
Cc1cccc(N2CSC3=C(C#N)C(c4ccc(C)o4)CC(=O)N3C2)c1 (stereo not given) | . | -4 | . | . | . | 84*
O=C(Cn1c2ccccc2c(=O)c2ccccc21)N/N=C/c1ccc(N2CCCC2)c([N+](=O)[O-])c1 | -2 | 4 | 3 | 6 | 2 | 51*
CCN(CC)C(=O)CSc1ncnc2c(-c3cccs3)nsc12 | 9 | 7 | 0 | 7 | -16 | 47*
CCOc1ccccc1NC(=O)c1ccc2c(c1)C(=O)N(CC1CCCO1)C2=O (stereo not given) | 6 | 18* | -4 | 2 | -2 | -2
O=C(O)CN1C(=O)/C(=C\c2cccc(OCc3ccccc3)c2)SC1=S | 8 | 3 | 2 | -27 | -2 | 9
COc1ccc(C)cc1NC(=O)c1ccc2c(c1)C(=O)N(Cc1ccncc1)C2=O | 6 | . | -6 | -1 | -3 | .
CC1CC(C)CN(CCCNC(=O)C2CCC(=O)N2C2CCCC2)C1 (stereo not given) | -9 | -2 | 2 | 32* | 0 | -2
O=C(Nc1ccc(SC(F)F)cc1)C1=CC=CN2CCS(=O)(=O)N=C12 | -5 | . | 1 | -1 | 9 | .
Cc1ccc(C)c(OCc2nnc(N)s2)c1 | -5 | -1 | 3 | 15 | 3 | -1
Cc1ccc(OCc2nnc(SCC(=O)Nc3sc(C)c(C)c3C#N)n2C)cc1 | -4 | -1 | 0 | 15 | -3 | 3
COc1ccc(CC(=O)N(C)CC(=O)Nc2ccccc2C(F)(F)F)cc1S(=O)(=O)N1CCOCC1 | . | 1 | . | . | . | 2
N#CCCN(Cc1cccnc1)S(=O)(=O)c1ccc(S(=O)(=O)N2CCCCCC2)cc1 | 6 | -1 | 1 | 4 | -1 | -1
COC(=O)c1cc(NC(=O)c2ccccc2)c(=O)oc1C | 0 | 2 | 4 | 8 | 0 | 1
CCOC(=O)N1CCN(S(=O)(=O)c2ccc(OC)c(Cl)c2Cl)CC1 | 2 | 0 | -4 | -5 | -2 | -4
CS(=O)CCC(NS(=O)(=O)c1ccccc1)C(=O)O (stereo not given) | 3 | -2 | 4 | -3 | 6 | -3
Cc1cc(C)nc(Nc2nc(C)c3cc4c(cc3n2)OCO4)n1 | 4 | -2 | 4 | -5 | 1 | -5
N#CC1=C(N)OC2=C(CC/C2=C\c2ccc(F)cc2)C1c1ccc(F)cc1 (stereo not given) | . | -1 | . | . | . | 52*
COC(=O)c1ccc2nc(-c3ccc(C)cc3)c(Cc3ccccc3)n2c1 | 0 | . | 39* | 6 | 27 | .
Cc1cc(C)c[n+](C2=C([O-])c3ccccc3C(=O)/C2=N\S(=O)(=O)c2cccs2)c1 | 0 | 13 | 1 | -5 | -1 | -19
CC(O)C(NS(=O)(=O)c1ccc(Cl)cc1)C(=O)OCC(=O)c1ccc2c(c1)NC(=O)CO2 (stereo not given) | -8 | . | 0 | 4 | 0 | .
SMILES | ASAP1 inh | Fh CTSL1 inh | GC-B act | ARFGAP1 inhibitor | NPR1 activator | HCV core dimer
Cc1nn(-c2ccc(Cl)cc2)c(Cl)c1/C=N/NC(=O)c1ccc(NS(=O)(=O)c2cccs2)cc1 | -12 | 4 | 0 | 7 | 3 | 54*
COc1ccc(C(=O)Nc2cc(C(=O)c3ccccc3)c(C)oc2=O)cc1 | -9 | 18* | -5 | 0 | 3 | 4
N#CCCn1cc(/C=C2\NC(=S)N(c3ccccc3)C2=O)c(-c2ccc(F)cc2)n1 | -6 | 5 | 12 | 3 | 23 | -17
COc1cc(C(=O)N(CCCO)Cc2cc3ccc(C)c(C)c3[nH]c2=O)cc(OC)c1OC | 12 | -3 | -1 | 4 | 2 | 2
O=C(c1ccccc1)N1CCN(c2ncnc3c(-c4ccccc4)nsc23)CC1 | -8 | -2 | -5 | 5 | 4 | -3
CCOc1ccccc1NC(=O)C1CCC(CNc2c(N3CCCCC3)c(=O)c2=O)CC1 (stereo not given) | -6 | 7 | -3 | -5 | 0 | 0
O=C(NCc1ccco1)c1nn2c(C(F)(F)F)cc(-c3cccs3)nc2c1Br | 9 | 2 | 20 | -10 | 13 | 54*
O=C(Nc1nc(-c2cccs2)c(-c2ccccc2)s1)c1ccco1 | 15 | 3 | -4 | 34* | -3 | -39
CCOC(=O)N1CCN(CCC(=O)c2ccc(Br)cc2)CC1 | -7 | . | -11 | 17 | 53* | .
Cc1cc([N+](=O)[O-])cc2c1NC(c1ccccn1)C1CC=CC21 (stereo not given) | 3 | 4 | -5 | -7 | -13 | 49*
O=[N+]([O-])c1c(Nc2cccc(O)c2)cc(Cl)c2nonc12 | 6 | 2 | 37* | -2 | 14 | 26
COc1ccc(C(=O)Nc2ccc(Cl)cc2C(=O)NCc2ccco2)cc1OC | -5 | 0 | 39* | -13 | 33 | 3
COc1ccc(C(=O)N/N=C\c2ccc(OC)c(COc3ccccc3Br)c2)c(OC)c1 | 4 | -3 | 3 | -6 | 4 | 23
CCC1C(c2ccccc2)N(C)C(c2ccccc2)CC1(O)c1ccccc1 (stereo not given) | 2 | 2 | 1 | 0 | -2 | 17
CCOC(=O)CC(C#N)c1cn(C)c2ccccc12 (stereo not given) | -2 | 28* | 4 | -1 | 0 | 5
CCOC(=O)/C=C1\SCC(=O)N1Cc1nnc(-c2ccccc2Br)o1 | 8 | 0 | -6 | 0 | 0 | 64*
CCOC(=O)C(C(=O)OCC)N(C#N)c1nc(OC)nc(N(C)C)n1 | 3 | 77* | 1 | 1 | 4 | 0
